Laboratory results from publication PMC7312786 (Biochemistry, 2018).

What was measured:
hRev1 = biological target: T1, hRev1 (Homo sapiens, UniProt Q9UBZ9); test: Gel-based pol extension assay, hRev1; assay type: biochemical; conditions: read-out: IC50, hRev1, gel-based assay; best-fit value (95% confidence interval), three experiments
T1 sequence (Q9UBZ9 330-833): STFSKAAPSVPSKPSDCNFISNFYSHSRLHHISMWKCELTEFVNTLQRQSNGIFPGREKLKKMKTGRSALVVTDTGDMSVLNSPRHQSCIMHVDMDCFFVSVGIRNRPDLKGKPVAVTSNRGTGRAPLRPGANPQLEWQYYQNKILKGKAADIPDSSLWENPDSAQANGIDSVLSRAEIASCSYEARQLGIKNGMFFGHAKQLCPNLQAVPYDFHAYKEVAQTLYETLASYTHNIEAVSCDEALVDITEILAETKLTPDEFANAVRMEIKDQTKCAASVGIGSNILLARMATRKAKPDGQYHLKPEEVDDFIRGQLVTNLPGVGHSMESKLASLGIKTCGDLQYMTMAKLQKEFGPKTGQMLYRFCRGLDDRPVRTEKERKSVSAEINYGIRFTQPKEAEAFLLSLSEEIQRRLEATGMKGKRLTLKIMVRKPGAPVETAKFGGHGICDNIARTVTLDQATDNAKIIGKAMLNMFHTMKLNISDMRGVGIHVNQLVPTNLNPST

hpol κ = biological target: T2, hpol κ (Homo sapiens, UniProt Q9UBT6); test: Gel-based pol extension assay, hpol κ; assay type: biochemical
T2 sequence (Q9UBT6 19-526): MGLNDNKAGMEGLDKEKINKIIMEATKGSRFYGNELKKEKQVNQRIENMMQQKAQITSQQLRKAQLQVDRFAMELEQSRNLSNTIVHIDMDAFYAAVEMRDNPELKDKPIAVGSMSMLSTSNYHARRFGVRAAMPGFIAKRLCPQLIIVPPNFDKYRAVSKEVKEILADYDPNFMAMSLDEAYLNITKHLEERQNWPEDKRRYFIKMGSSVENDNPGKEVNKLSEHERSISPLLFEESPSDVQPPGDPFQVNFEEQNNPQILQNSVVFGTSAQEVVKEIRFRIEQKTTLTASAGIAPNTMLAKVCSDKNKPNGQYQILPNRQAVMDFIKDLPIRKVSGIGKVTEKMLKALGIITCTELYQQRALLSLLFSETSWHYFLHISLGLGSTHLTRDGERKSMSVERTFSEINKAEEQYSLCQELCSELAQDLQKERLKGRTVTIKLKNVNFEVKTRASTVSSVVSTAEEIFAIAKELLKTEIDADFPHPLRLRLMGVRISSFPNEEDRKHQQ
How it was run: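 Gel extension assay with hpol ι core (residues 1–446) or hpol κ core (residues 19–526). Enzyme 2 nM preincubated 5 min with increasing test compound in 50 mM HEPES pH 7.5, 50 mM NaCl, 1 mM DTT, 0.1 mg/mL BSA, 10% glycerol. Started at 37 °C with 200 nM FAM-labeled 13/18-mer primer–template, 10 μM each dNTP, 5 mM MgCl₂. Quench: 20 mM EDTA/95% formamide, 95 °C. Triplicate; IC50 mean ± SD.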

hpol θ = biological target: T3, hpol θ (Homo sapiens, UniProt O75417); test: Fluorescence-based pol activity assay, hpol θ; assay type: biochemical; conditions: 20 μM PNR-7-02; mean (±SD)
T3 sequence (O75417 1792-2590): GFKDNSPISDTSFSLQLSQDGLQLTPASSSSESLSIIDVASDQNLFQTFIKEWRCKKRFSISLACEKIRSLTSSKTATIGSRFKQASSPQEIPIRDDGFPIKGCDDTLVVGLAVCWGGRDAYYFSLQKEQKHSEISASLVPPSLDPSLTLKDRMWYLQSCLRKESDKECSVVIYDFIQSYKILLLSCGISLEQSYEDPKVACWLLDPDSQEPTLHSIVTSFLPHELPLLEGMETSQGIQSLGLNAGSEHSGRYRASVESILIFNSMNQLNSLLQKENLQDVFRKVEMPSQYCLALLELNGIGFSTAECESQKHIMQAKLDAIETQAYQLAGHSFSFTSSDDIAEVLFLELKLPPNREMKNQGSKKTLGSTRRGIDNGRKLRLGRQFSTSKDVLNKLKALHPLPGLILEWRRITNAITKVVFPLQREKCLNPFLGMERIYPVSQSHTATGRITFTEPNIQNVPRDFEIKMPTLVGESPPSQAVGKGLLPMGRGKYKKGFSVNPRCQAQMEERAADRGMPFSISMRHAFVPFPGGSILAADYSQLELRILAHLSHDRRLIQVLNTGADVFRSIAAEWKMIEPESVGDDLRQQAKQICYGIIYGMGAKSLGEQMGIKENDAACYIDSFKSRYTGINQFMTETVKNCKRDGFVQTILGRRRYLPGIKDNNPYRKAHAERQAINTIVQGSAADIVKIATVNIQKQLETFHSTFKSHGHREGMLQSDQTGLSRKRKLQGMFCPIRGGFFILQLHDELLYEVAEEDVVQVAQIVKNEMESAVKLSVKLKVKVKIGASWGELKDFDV

hpol λ = biological target: T4, hpol λ (Homo sapiens, UniProt Q9UGP5); test: Fluorescence-based pol activity assay, hpol λ; assay type: biochemical
T4 sequence (Q9UGP5 251-575 limits assumed): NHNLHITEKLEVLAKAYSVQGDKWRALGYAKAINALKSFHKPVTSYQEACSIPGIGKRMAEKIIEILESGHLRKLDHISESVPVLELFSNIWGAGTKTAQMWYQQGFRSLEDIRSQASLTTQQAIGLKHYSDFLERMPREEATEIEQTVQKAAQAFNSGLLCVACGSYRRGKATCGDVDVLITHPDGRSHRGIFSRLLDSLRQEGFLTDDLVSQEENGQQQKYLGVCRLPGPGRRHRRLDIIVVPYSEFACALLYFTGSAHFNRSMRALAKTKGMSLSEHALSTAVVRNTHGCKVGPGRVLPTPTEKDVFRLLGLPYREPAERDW

[1] = tested on: γH2AX in hpol η-proficient HAP-1 cells; test: γH2AX immunoblotting, hpol η-proficient HAP-1 cells; assay type: cell-based, human; conditions: PNR-7-02 alone
How it was run: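 HAP-1 cells treated with DMSO or 0.5 μM CDDP combined with 0.1 or 1 μM test compound. Pellets lysed at 4 °C in HEPES pH 7.5/Triton X-100 buffer with phosphatase and protease inhibitors. 30–40 μg protein run on 4–20% SDS-PAGE, transferred to nitrocellulose. Probed with anti-γH2AX (S139) 1:1500 and HRP anti-rabbit 1:4000; β-actin loading control; chemiluminescence. Bands normalized to β-actin, relative to DMSO; three biological replicates; t test.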

O=C1NC(=S)NC(=O)C1=Cc1cn(Cc2ccc3ccccc3c2)c2ccc(Cl)cc12 [PNR-7-02, 5-((5-chloro-1-(naphthalen-2-ylmethyl)-1H-indol-3-yl)methylene)-2-thioxodihydropyrimidine-4,6-(1H,5H)-dione]
IC50 (hRev1): 8 µM | Increase in IC50 against hpol κ (hpol κ; gel-based assay, relative to hpol η / hRev1): ~3 fold | IC50 (hpol κ; read-out: IC50, hpol κ, gel-based assay, best-fit value (95% confidence interval), three experiments): 22 µM | Pol activity relative to DMSO control, hpol θ (hpol θ): 86 (±1) % | Effect on catalysis by hpol λ (hpol λ; 20 μM PNR-7-02): strongly inhibited | Pol activity relative to DMSO control, hpol λ (hpol λ; 20 μM PNR-7-02, mean (±SD)): 5.9 (±2.1) % | IC50 (hpol λ; read-out: IC50, hpol λ, best-fit value and 95% confidence interval, three replicates): 8 µM | μH2AX formation [1]: did not change
